# Measurements: article PMC9049141 (RSC Advances, 2020)
# pKd: −log10 of the molar value. Square brackets hold non-standard residues; d marks the D form. Ends that are not written are not given here. * marks the point of attachment. FITC = O=C1OC2(c3ccc(O)cc3Oc3cc(O)ccc32)c2ccc(NC(=S)*)cc21; Stearoyl = CCCCCCCCCCCCCCCCCC(=O)*; Palmitoyl = CCCCCCCCCCCCCCCC(=O)*; Myristoyl = CCCCCCCCCCCCCC(=O)*; Aib = CC(C)(N)C(=O)O; Ahx = NCCCCCC(=O)O
# How the values were obtained:
# HSA = HSA (Homo sapiens, UniProt P02768); experiment: Albumin binding affinity by surface plasmon resonance; conditions: for k a / k d: SPR, BIAcoT200 system, HSA; for pKd: human, HSA (human serum albumin), surface plasmon resonance
# Sequence of HSA (P02768 25-609): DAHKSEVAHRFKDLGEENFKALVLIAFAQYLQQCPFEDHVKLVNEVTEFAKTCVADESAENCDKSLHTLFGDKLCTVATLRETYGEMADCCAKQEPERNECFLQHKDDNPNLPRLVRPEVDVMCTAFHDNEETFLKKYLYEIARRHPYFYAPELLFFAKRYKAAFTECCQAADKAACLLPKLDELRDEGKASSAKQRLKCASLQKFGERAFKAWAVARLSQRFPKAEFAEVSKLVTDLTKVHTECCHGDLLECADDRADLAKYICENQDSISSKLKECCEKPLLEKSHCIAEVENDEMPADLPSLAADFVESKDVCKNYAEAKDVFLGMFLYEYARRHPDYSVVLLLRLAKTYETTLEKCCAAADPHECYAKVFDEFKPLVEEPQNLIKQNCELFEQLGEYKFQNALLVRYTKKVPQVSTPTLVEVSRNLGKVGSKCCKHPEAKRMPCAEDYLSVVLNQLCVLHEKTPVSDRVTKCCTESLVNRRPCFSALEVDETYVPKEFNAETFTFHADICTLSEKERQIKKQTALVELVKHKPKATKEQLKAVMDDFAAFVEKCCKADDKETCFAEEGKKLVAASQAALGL
# [1] = Plasma stability test in human plasma with or without HSA; format: in vitro ADME
# In short: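 Albumin-depleted human plasma was prepared with a blue-dye albumin removal kit. Test peptides at a final 1 mg L−1 were incubated at 37 °C in human plasma with or without HSA. Samples were taken at time points from 0 to 144 h and analysed by LC-MS/MS.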
# db/db mice [2] = experiment: Chronic in vivo study, 8 weeks, db/db mice; conditions: for ALT / AST / HDL / LDL / LDL/HDL / TC / TG: db/db mice serum, 8 weeks twice-weekly s.c.; for decrease of OGTT AUC after 8 week treatment compared with day 0: n = 8
# In short: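 Male db/db mice (purchased at 6–8 weeks, housed six per cage, 12 h light–dark) got twice-weekly s.c. saline, a reference GLP-1 analog (90 nmol kg−1) or test compound (10, 30, 90 nmol kg−1) for eight weeks. Blood biochemical parameters were measured on an automatic biochemical analyzer. Pancreas was paraffin-embedded and H&E-stained. Data are mean ± SD; one-way ANOVA, P < 0.05.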
# GK rats = experiment: Modified multiple OGTTs; format: in vivo
# In short: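 Male GK rats (purchased at 6–8 weeks) got one s.c. dose of saline, test compound (10, 30, 90 nmol kg−1) or a reference GLP-1 analog (90 nmol kg−1). Repeated oral glucose challenges followed, the first at 0.5 h after dosing. Glucose was read by glucometer. AUCs were taken for 0–2, 72–74 and 144–146 h, and the percent AUC reduction was calculated versus saline.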
# db/db mice [3] = experiment: Hypoglycemic duration test; format: in vivo; conditions: non-fasted db/db mice
# In short: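 Non-fasted db/db mice with free food and water got one s.c. dose of saline, a reference GLP-1 analog (90 nmol kg−1) or test compound (10, 30, 90 nmol kg−1). Tail-vein blood was sampled at 0, 0.5, 1, 2, 4, 8, 24, 36, 48, 72, 120, 168 and 216 h, with glucose by glucometer. Hypoglycemic duration was the time BGL stayed under 8.35 mmol L−1. Data are mean ± SD; one-way ANOVA.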
# [4] = Pharmacokinetic study in rhesus monkey; format: in vivo; conditions: plasma, sc
# In short: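 Male rhesus monkeys received one s.c. dose of test compound at 10, 30 or 90 nmol kg−1. Blood was drawn pre-dose and at 1, 2, 4, 8, 24, 36, 48, 72, 96, 120, 144 and 168 h. Intact peptide and free GLP-1 (A8Aib) in plasma were quantified by LC-MS/MS.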
# db/db mice [5] = experiment: Oral glucose tolerance test; format: in vivo
# In short: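 Male db/db mice were fasted overnight and split into five groups. They received saline or test compound s.c. at 10, 30, 90 or 150 nmol kg−1, half an hour before an oral glucose load of 2.0 g kg−1. Blood glucose was read by handheld glucometer before and 15, 30, 60 and 120 min after the load. Data are mean ± SD with one-way ANOVA.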
# [6] = human plasma without albumin (HSA-free)
# [7] = single s.c. 10 nmol kg^−1, n = 8
# [8] = single s.c. 30 nmol kg^−1, n = 8
# [9] = single s.c. 90 nmol kg^−1, n = 8
substance,measurement,setting,value
{FITC-Ahx}-EK(Myristoyl)YEEYEGGGGSGGGGSFNPRH[Aib]EGTFTSDVSSYLEGQAAKEFIAWLVKGRG (N-terminus assumed) [PES04],k a,HSA,1240 M⁻¹ s⁻¹
same,k d,HSA,0.0332 s⁻¹
same,pKd,HSA,4.57
{FITC-Ahx}-EK(Palmitoyl)YEEYEGGGGSGGGGSFNPRH[Aib]EGTFTSDVSSYLEGQAAKEFIAWLVKGRG (N-terminus assumed) [PES05],k a,HSA,8900 M⁻¹ s⁻¹
same,k d,HSA,0.0722 s⁻¹
same,pKd,HSA,5.09
{FITC-Ahx}-EK(Stearoyl)YEEYEGGGGSGGGGSFNPRH[Aib]EGTFTSDVSSYLEGQAAKEFIAWLVKGRG (N-terminus assumed) [PES06],k a,HSA,18800 M⁻¹ s⁻¹
same,k d,HSA,0.0922 s⁻¹
same,pKd,HSA,5.31
{FITC-Ahx}-EYEEK(Myristoyl)YEGGGGSGGGGSFNPRH[Aib]EGTFTSDVSSYLEGQAAKEFIAWLVKGRG (N-terminus assumed) [PES13],k a,HSA,11000 M⁻¹ s⁻¹
same,k d,HSA,0.00422 s⁻¹
same,pKd,HSA,6.42
same,half-life at 1 mg L^−1,[1]; human plasma with HSA,68.7 h
same,half-life at 1 mg L^−1,[1]; [6],64.4 h
{FITC-Ahx}-EYEEK(Palmitoyl)YEGGGGSGGGGSFNPRH[Aib]EGTFTSDVSSYLEGQAAKEFIAWLVKGRG (N-terminus assumed) [PES14],k a,HSA,14500 M⁻¹ s⁻¹
same,k d,HSA,0.0101 s⁻¹
same,pKd,HSA,6.16
same,ALT,"db/db mice [2]; 10 nM kg^−1, mean ± SD n = 8",59.2 ± 2.8 IU L^−1
same,AST,"db/db mice [2]; 10 nM kg^−1, mean ± SD n = 8",158 ± 12.2 IU L^−1
same,HDL,"db/db mice [2]; 10 nM kg^−1, mean ± SD n = 8",2.5 ± 0.6 mmol/L
same,LDL,"db/db mice [2]; 10 nM kg^−1, mean ± SD n = 8",1.6 ± 0.3 mmol/L
same,LDL/HDL,"db/db mice [2]; 10 nM kg^−1, mean ± SD n = 8",0.64 ± 0.19
same,TC,"db/db mice [2]; 10 nM kg^−1, mean ± SD n = 8",4.8 ± 0.6 mmol/L
same,TG,"db/db mice [2]; 10 nM kg^−1, mean ± SD n = 8",1.1 ± 0.1 mmol/L
same,ALT,"db/db mice [2]; 30 nM kg^−1, mean ± SD n = 8",55.0 ± 4.0 IU L^−1
same,AST,"db/db mice [2]; 30 nM kg^−1, mean ± SD n = 8",140 ± 9.9 IU L^−1
same,HDL,"db/db mice [2]; 30 nM kg^−1, mean ± SD n = 8",2.5 ± 0.5 mmol/L
same,LDL,"db/db mice [2]; 30 nM kg^−1, mean ± SD n = 8",1.4 ± 0.2 mmol/L
same,LDL/HDL,"db/db mice [2]; 30 nM kg^−1, mean ± SD n = 8",0.44 ± 0.15
same,TC,"db/db mice [2]; 30 nM kg^−1, mean ± SD n = 8",4.4 ± 0.3 mmol/L
same,TG,"db/db mice [2]; 30 nM kg^−1, mean ± SD n = 8",1.0 ± 0.7 mmol/L
same,area and number of pancreatic islets,"db/db mice [2]; db/db mice, 8 weeks, H&E staining, compared with saline",increased
same,reduction of LDL/HDL ratio,"db/db mice [2]; db/db mice, after 8 week exposure",up to 47%
same,insulin immunoreactivity,"db/db mice [2]; db/db mice, chronic treatment 8 weeks, pancreas sections",preserved proper insulin immunoreactivity
same,decrease of OGTT AUC after 8 week treatment compared with day 0,"db/db mice [2]; db/db mice, twice-weekly s.c. 10 nmol kg^−1, 8 weeks",17.1%
same,decrease of OGTT AUC after 8 week treatment compared with day 0,"db/db mice [2]; db/db mice, twice-weekly s.c. 30 nmol kg^−1, 8 weeks",28.9%
same,decrease of OGTT AUC after 8 week treatment compared with day 0,"db/db mice [2]; db/db mice, twice-weekly s.c. 90 nmol kg^−1, 8 weeks",58.2%
same,"body weight gain, food intake and fat%","db/db mice [2]; db/db mice, twice-weekly s.c. 10, 30 and 90 nmol kg^−1, 56 days, vs saline",obviously reduction
same,half-life at 1 mg L^−1,[1]; human plasma with HSA,> 72 h
same,half-life at 1 mg L^−1,[1]; [6],60.1 h
same,AUC-lowering percentage in third OGTT (144–146 h) versus placebo,GK rats; [7],22.1%
same,AUC-lowering percentage in third OGTT (144–146 h) versus placebo,GK rats; [8],31.0%
same,AUC-lowering percentage in third OGTT (144–146 h) versus placebo,GK rats; [9],44.7%
same,time hypoglycemic effects maintained,db/db mice [3]; single s.c. 10 nmol kg^−1,more than 120 h
same,decrease of BGL AUC for 0–192 h compared with saline,db/db mice [3]; [7],38.4%
same,time hypoglycemic effects maintained,db/db mice [3]; single s.c. 30 nmol kg^−1,> 168 h
same,decrease of BGL AUC for 0–192 h compared with saline,db/db mice [3]; [8],49.3%
same,duration for BGLs rebound over 8.35 mmol L^−1,db/db mice [3]; [8],22.3 h
same,time hypoglycemic effects maintained,db/db mice [3]; single s.c. 90 nmol kg^−1,> 216 h
same,decrease of BGL AUC for 0–192 h compared with saline,db/db mice [3]; [9],65.0%
same,duration for BGLs rebound over 8.35 mmol L^−1,db/db mice [3]; [9],50.8 h
same,time for BGLs to reach the normoglycemic value,db/db mice [3]; single s.c. 30 and 90 nmol kg^−1,≤ 2 h
same,half-life,[4]; 10 nmol kg^−1,62.6 h
same,half-life,[4]; 30 nmol kg^−1,78.8 h
same,half-life,[4]; 90 nmol kg^−1,95.1 h
same,glucose AUC in OGTT,"db/db mice [5]; single s.c. 90 nmol kg^−1, AUC0–120 min",780.17 nmol/L/min
same,glucose AUC in OGTT,"db/db mice [5]; single s.c. 150 nmol kg^−1, AUC0–120 min",738.56 nmol/L/min
{FITC-Ahx}-EYEEK(Stearoyl)YEGGGGSGGGGSFNPRH[Aib]EGTFTSDVSSYLEGQAAKEFIAWLVKGRG (N-terminus assumed) [PES15],k a,HSA,21800 M⁻¹ s⁻¹
same,k d,HSA,0.0112 s⁻¹
same,pKd,HSA,6.29
same,half-life at 1 mg L^−1,[1]; human plasma with HSA,56.5 h
same,half-life at 1 mg L^−1,[1]; [6],48.5 h
{FITC-Ahx}-EYEEYEK(Myristoyl)GGGGSGGGGSFNPRH[Aib]EGTFTSDVSSYLEGQAAKEFIAWLVKGRG (N-terminus assumed) [PES19],k a,HSA,2500 M⁻¹ s⁻¹
same,k d,HSA,0.0222 s⁻¹
same,pKd,HSA,5.06
{FITC-Ahx}-EYEEYEK(Palmitoyl)GGGGSGGGGSFNPRH[Aib]EGTFTSDVSSYLEGQAAKEFIAWLVKGRG (N-terminus assumed) [PES20],k a,HSA,3180 M⁻¹ s⁻¹
same,k d,HSA,0.0534 s⁻¹
same,pKd,HSA,4.77
{FITC-Ahx}-EYEEYEK(Stearoyl)GGGGSGGGGSFNPRH[Aib]EGTFTSDVSSYLEGQAAKEFIAWLVKGRG (N-terminus assumed) [PES21],k a,HSA,11400 M⁻¹ s⁻¹
same,k d,HSA,0.036 s⁻¹
same,pKd,HSA,5.50
{FITC-Ahx}-EYEEYK(Myristoyl)EGGGGSGGGGSFNPRH[Aib]EGTFTSDVSSYLEGQAAKEFIAWLVKGRG (N-terminus assumed) [PES16],k a,HSA,11000 M⁻¹ s⁻¹
same,k d,HSA,0.0192 s⁻¹
same,pKd,HSA,5.76
{FITC-Ahx}-EYEEYK(Palmitoyl)EGGGGSGGGGSFNPRH[Aib]EGTFTSDVSSYLEGQAAKEFIAWLVKGRG (N-terminus assumed) [PES17],k a,HSA,12000 M⁻¹ s⁻¹
same,k d,HSA,0.0627 s⁻¹
same,pKd,HSA,5.28
{FITC-Ahx}-EYEEYK(Stearoyl)EGGGGSGGGGSFNPRH[Aib]EGTFTSDVSSYLEGQAAKEFIAWLVKGRG (N-terminus assumed) [PES18],k a,HSA,11400 M⁻¹ s⁻¹
same,k d,HSA,0.036 s⁻¹
same,pKd,HSA,5.50
{FITC-Ahx}-EYEK(Myristoyl)EYEGGGGSGGGGSFNPRH[Aib]EGTFTSDVSSYLEGQAAKEFIAWLVKGRG (N-terminus assumed) [PES10],k a,HSA,12900 M⁻¹ s⁻¹
same,k d,HSA,0.0328 s⁻¹
same,pKd,HSA,5.60
{FITC-Ahx}-EYEK(Palmitoyl)EYEGGGGSGGGGSFNPRH[Aib]EGTFTSDVSSYLEGQAAKEFIAWLVKGRG (N-terminus assumed) [PES11],k a,HSA,8380 M⁻¹ s⁻¹
same,k d,HSA,0.0782 s⁻¹
same,pKd,HSA,5.03
{FITC-Ahx}-EYEK(Stearoyl)EYEGGGGSGGGGSFNPRH[Aib]EGTFTSDVSSYLEGQAAKEFIAWLVKGRG (N-terminus assumed) [PES12],k a,HSA,21700 M⁻¹ s⁻¹
same,k d,HSA,0.0531 s⁻¹
same,pKd,HSA,5.61
{FITC-Ahx}-EYK(Myristoyl)EEYEGGGGSGGGGSFNPRH[Aib]EGTFTSDVSSYLEGQAAKEFIAWLVKGRG (N-terminus assumed) [PES07],k a,HSA,8240 M⁻¹ s⁻¹
same,k d,HSA,0.0632 s⁻¹
same,pKd,HSA,5.12
{FITC-Ahx}-EYK(Palmitoyl)EEYEGGGGSGGGGSFNPRH[Aib]EGTFTSDVSSYLEGQAAKEFIAWLVKGRG (N-terminus assumed) [PES08],k a,HSA,26700 M⁻¹ s⁻¹
same,k d,HSA,0.0942 s⁻¹
same,pKd,HSA,5.45
{FITC-Ahx}-EYK(Stearoyl)EEYEGGGGSGGGGSFNPRH[Aib]EGTFTSDVSSYLEGQAAKEFIAWLVKGRG (N-terminus assumed) [PES09],k a,HSA,12100 M⁻¹ s⁻¹
same,k d,HSA,0.0531 s⁻¹
same,pKd,HSA,5.36
{FITC-Ahx}-K(Myristoyl)EYEEYEGGGGSGGGGSFNPRH[Aib]EGTFTSDVSSYLEGQAAKEFIAWLVKGRG (N-terminus assumed) [PES01],k a,HSA,6900 M⁻¹ s⁻¹
same,k d,HSA,0.0182 s⁻¹
same,pKd,HSA,5.58
{FITC-Ahx}-K(Stearoyl)EYEEYEGGGGSGGGGSFNPRH[Aib]EGTFTSDVSSYLEGQAAKEFIAWLVKGRG (N-terminus assumed) [PES03],k a,HSA,12800 M⁻¹ s⁻¹
same,k d,HSA,0.0322 s⁻¹
same,pKd,HSA,5.60
